# Source: PubChem BioAssay AID1235 (PCMD, 2008)
# The campaign covered roughly 62,000 compounds. About 50 (0.08%) were called active. Many of the other results were omitted from the sample, so actives are more common in it than they were. A number with no mark means an inactive call.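 Rule for the calls: active = inhibition above 30% in each of the two pooled mixtures holding the compound, so the lower value exceeds 30%; inactive = the rest.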
# Assay: blockers of serum C3 deposition on LPS – biochemical, ELISA, human serum, orthogonally pooled compounds, primary screen (AID 1235);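 note: 0% = serum in Mg-EGTA without compound and 100% = EDTA serum blank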
# Settings: Human serum alternative complement pathway, LPS-coated ELISA, tested in compound mixtures, at 5 µM, active compounds read high
# Method in brief: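 Assay system: Human serum alternative complement pathway, C3 deposition on LPS-coated wells | Incubation: 1 h serum-compound exposure at 37 °C | Doses: 5 µM per compound in ten-compound mixtures | Read-out: Percent inhibition | Technique: ELISA with HRP anti-human C3 antibody, TMB substrate, absorbance 450 nm | Replication: Two pool placements per compound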
row,Structure (SMILES),inhibition
1,COC(=O)Nc1ccc(S(=O)(=O)N(C)CC(F)(F)C(F)F)cc1,13.5%
2,O=C(CC1NCCNC1=O)Nc1ccc(Oc2ccccc2)cc1 (centres undefined),32.3% (active)
3,Cc1ccc(-c2csc3nnc(SCC(=O)NCc4ccco4)n23)cc1,2.88%
4,CCC1SC2=NCCN2C1(O)c1ccc(Cl)cc1 (centres undefined),-4.64%
5,COc1ccc(CCNC(=O)c2ccco2)cc1,3.87%
6,COCCCNC(=O)CSc1nc2ccc(N3CCOCC3)cc2c(=O)n1CCc1ccccc1,22.2%
7,O=C(Nc1ccc(S(=O)(=O)N2CCCCC2)cc1)c1cnccn1,13.5%
8,O=C(NCCCN1CCN(c2ccccc2F)CC1)C1CCC(=O)N1C1CCCCC1 (centres undefined),1.73%
9,COC(=O)Cc1c(C)c2ccc(OCC(=O)NCc3ccc4c(c3)OCO4)cc2oc1=O,4.91%
10,Cn1c(SCc2c(F)cccc2Cl)nnc1-c1cnccn1,-5.66%
11,S=C1SCN(CCN2CCOCC2)CN1Cc1ccccc1,16%
12,CCCN1CC=C2C(C#N)=C(N)C(C#N)(C#N)C(c3cc(OC)ccc3OC)C2C1 (centres undefined),-5.21%
13,COc1ccccc1-c1nnc(SCC(=O)Nc2ccccc2)o1,4.25%
14,Cc1ccc(NC(=O)CCNS(=O)(=O)c2ccc3c(c2)oc(=O)n3C)cc1C,15.7%
15,Cc1c(C(=O)N2CC(C)OC(C)C2)sc2nc(-c3ccccc3)cn12 (centres undefined),11%
16,CC1C=CCC2C(=O)N(c3cccc(C(=O)N4CCCCCC4)c3)C(=O)C12 (centres undefined),19%
17,COc1cccc(NC(=O)c2ccccc2SC)c1,12.3%
18,CCOC(=O)c1ccc(N2C(=O)CC(N3CCC(C(=O)OCC)CC3)C2=O)cc1 (centres undefined),-0.58%
19,O=C(NCc1ccc2c(c1)OCO2)C1CCCN(S(=O)(=O)c2cccs2)C1 (centres undefined),7.05%
20,CCCCCN(C(=O)NC(=O)Nc1ccccc1C)S(C)(=O)=O,18.8%
21,O=C1c2cccnc2C(=O)N1Cc1cccs1,14.6%
22,C=C(C)Cn1c(N2CCN(CC)CC2)nc2c1c(=O)[nH]c(=O)n2C,-2.46%

row,Structure (SMILES),inhibition
1,O=C(c1cccc2ccccc12)N1CCN(c2ccccc2F)CC1,18.4%
2,O=C(Cn1nc(C(F)(F)F)c2c1CCC2)NCc1ccc(F)cc1,-10.2%
3,CCOC(=O)C1CCN(C(=O)C2CCN(S(=O)(=O)c3c(C)noc3C)CC2)CC1,-18.4%
4,O=S(=O)(c1ccc(Sc2nnc3ccccn23)nc1)N1CCOCC1,-7.45%
5,Cc1onc(-c2ccccc2Cl)c1C(=O)NCCn1ccc2ccccc21,7.02%
6,O=C(CSc1nnc(-c2cccs2)n1-c1ccccc1)N1CCN(C(=O)c2ccco2)CC1,13.8%
7,CCOC(=O)C1CCN(C(=O)CSc2cc(=O)n(C)c3ccccc23)CC1,7.27%
8,CCN1C(=O)/C(=C\N2CCN(c3cccc(Cl)c3)CC2)SC1=S,11.5%
9,CCOC(=O)c1cc2sccc2n1Cc1ccc(C#N)cc1,8.71%
10,COc1ccc(NC(=O)CCNC(=O)Cn2ccc3ccccc3c2=O)c(OC)c1,29.1%
11,C/C(=N\O)C1(C)N(O)C(C)(C)C(c2ccc(Br)cc2)=[N+]1[O-] (centres undefined),0.945%
12,N#C/C=C\Oc1ccc(Cl)cc1N,-1.31%
13,CCOC(=O)N1CCN(CC(=O)c2ccc3c(c2)CCN3)CC1,22.3%
14,COc1ccccc1-c1cc(C(=O)NCCCn2ccnc2)no1,1.27%
15,COCCNC(=O)c1snc2ccc(Cl)cc12,-12.7%
16,CSCCC(NC(=O)C1CCC(C)CC1)C(=O)NCc1ccco1 (centres undefined),11.6%
17,COc1cccc(Oc2ccc(N)cc2)c1,5.52%
18,Cc1nc2ncnn2c(C)c1CCC(=O)N1CCN(C(=O)c2ccco2)CC1,1.46%
19,CN(C)CC(O)COc1ccc(C(C)(C)c2ccc(OCC(O)CN(C)C)cc2)cc1 (centres undefined),0.48%
20,COC(=O)[C@H](C)NC(=O)Nc1ccc(OC(F)(F)F)cc1,4.04%
21,Cc1ccccc1CSc1nnc(-c2ccccn2)n1N,12.7%
22,O=C(O)C1CC(=O)N(Cc2cccnc2)C1 (centres undefined),15.1%

row,Structure (SMILES),inhibition
1,Cc1cccc(N(CC(O)CN(C)C)S(=O)(=O)c2ccccc2)c1 (centres undefined),-22.7%
2,Cc1nn(Cc2ccc(Cl)c(Cl)c2)c(C)c1NC(=O)c1cc(C2CC2)on1,14.3%
3,O=C(Nc1ccc2c(c1)OCCO2)C1CCCN(c2ncccn2)C1 (centres undefined),4.42%
4,CNC(=O)C1CC(=O)N(Cc2ccc3c(c2)OCO3)C(=Nc2ccc(F)cc2)S1 (centres undefined),13%
5,CCN(CC)S(=O)(=O)c1ccc2nc(CSc3nnnn3-c3ccc(O)cc3)[nH]c2c1,-3.47%
6,CCCCCn1c(SCCC(C)C)nc2c1c(=O)[nH]c(=O)n2C,4.81%
7,CCCSc1nc2c(c(=O)n(C)c(=O)n2C)n1Cc1ccc(C)cc1,-3.43%
8,CN1C(C)(C)CC(NC(=O)CCC(=O)NC2CC(C)(C)N(C)C(C)(C)C2)CC1(C)C,9.95%
9,COc1ccccc1N1CCN(CCCCOc2ccc(F)cc2)CC1,0.215%
10,Cc1cc2c(=O)n(C)c(SCC(=O)c3cc4ccccc4o3)nc2s1,3.24%
11,CCOc1ccc(NC(=O)CC2NCCNC2=O)cc1 (centres undefined),2.46%
12,CCN(c1ccc2c(c1)OCO2)S(=O)(=O)c1cc(Br)cc2c1N(C(=O)C1CC1)CC2,-0.915%
13,COc1ccc(C2C(C(=O)N3CCN(c4ccc(OC)cc4)CC3)c3ccccc3C(=O)N2C)cc1 (centres undefined),8.23%
14,Cc1nn(-c2ccccc2)c2c1C(=O)NC(=O)C(C)(C)C2,5.83%
15,CCc1c(C)nc2ncnn2c1N1CCC(C(=O)NCc2ccc3c(c2)OCO3)CC1,20.2%
16,Cc1ccc(-c2nc(CS(=O)CC(=O)NC3CCCC3)c(C)o2)cc1 (centres undefined),10.5%
17,O=C(CCOc1ccccc1)NCc1ccccc1,12.9%
18,COc1cc(OC)cc(C(=O)NCCSCc2ccco2)c1,4.01%
19,CCn1ncc(C2=NOC(C(=O)Nc3ccccc3C(=O)OC)C2)c1C (centres undefined),12.4%
20,CCNC(=O)N1CCNC(=O)C1CC(=O)Nc1ccc(C(=O)OCC)cc1 (centres undefined),-0.745%
